ChEMBL document CHEMBL1124174, “Substituted benzamides. 1. Potential nondopaminergic antagonists of chemotherapy-induced nausea and emesis” (J Med Chem, 1988)
“And” between values parts separate entries of the source, which are not always exact repeats. Equal values may be shown once.

Experiments:
[1] = molecular target: D(2) dopamine receptor (Canis lupus familiaris) (UniProt Q9GJU1); assay: In vivo antagonism activity against dopamine D2 receptor was measured as emesis in dog when administered subcutaneously; type: functional, organism-based
[2] = molecular target: D(2) dopamine receptor (Rattus norvegicus, UniProt P61169); assay: In vitro antagonistic activity against Dopamine receptor D2 was evaluated for the inhibition of [3H]spiperone binding
Outline: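 Rat striatal membranes were prepared by differential centrifugation in 50 mM Tris pH 7.4 at 4 °C. Membrane protein (10 mg) was incubated 15 min at 37 °C with 0.1 nM [3H]spiperone and varying competitor concentrations. Buffer: 50 mM Tris HCl pH 7.5, 0.1% ascorbic acid, pargyline, 120 mM NaCl, 5 mM KCl, 2 mM CaCl2, 1 mM MgCl2. (+)-Butaclamol defined nonspecific binding. Bound ligand was collected by filtration and scintillation counted. IC50 by log-logit regression.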

[3] = tested on: Canis familiaris; assay: In vivo antagonism of cisplatin-induced emesis in dog measured as emetic episodes, twice the dose of 1 mg/kg in 2 dogs; type: functional, Canis lupus familiaris
Outline: (§1)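 Nonfasted mature male or female beagles were dosed sc twice, 30 min before and 120 min after cisplatin (3 mg/kg iv; 3 mg/mL in warm 0.9% saline, used immediately). Emesis was observed up to 5 h; events within 2 min counted as one episode. Results were given as mean emetic episodes and % protection versus a dynamic control (historical and concurrent saline means pooled). t test versus saline.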

[4] = tested on: Canis familiaris; assay: In vivo antagonism of cisplatin-induced emesis in dog measured as percentage protection for twice the dose of 1 mg/kg in 2 dogs; type: functional, Canis lupus familiaris; outline: as §1
[5] = tested on: Mustela putorius furo; assay: In vivo antagonism of cisplatin-induced emesis in ferret measured as emetic episodes, twice the dose of 3 mg/kg and in 2 ferrets; type: functional
Outline: (§2)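 Nonfasted castrated male Fitch ferrets (1–1.5 kg) had jugular catheters implanted ≥48 h earlier under anesthesia. Compounds or saline were given iv twice, 5 min before and 90 min after cisplatin (12 mg/kg iv; 12 mg/mL in warm 0.9% saline). Emesis was observed up to 4 h; events within 1 min counted as one episode. Results were given as mean emetic episodes and % protection versus a pooled historical/concurrent control. t test versus saline.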

[6] = tested on: Mustela putorius furo; assay: In vivo antagonism of cisplatin-induced emesis in ferret measured as percentage protection for twice the dose of 3 mg/kg and in 2 ferrets; type: functional; outline: as §2
[7] = molecular target: D(2) dopamine receptor (Rattus norvegicus) (UniProt P61169); assay: In vivo antagonism activity against D2 receptor was measured as stereotypy in rat when administered subcutaneously; type: functional, organism-based
Outline: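 Male Long Evans rats (275 g) were dosed sc in dilute aqueous HCl (pH 4.5-5.5) 30 min before apomorphine (1 mg/kg sc).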

[8] = molecular target: D(2) dopamine receptor (Rattus norvegicus) (UniProt P61169); assay: In vivo antagonistic activity against dopamine D2 receptor was measured as catalepsy in rat when administered subcutaneously; type: functional, organism-based
Outline: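 Male Long Evans rats (275 g) received graded sc doses in dilute aqueous HCl (pH 4.5-5.5). They were observed 180 min for catalepsy, scored when the animal stayed stationary ≥15 s on a four-cork template.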

[9] = tested on: Canis familiaris; assay: In vivo antagonism of cisplatin-induced emesis in dog measured as emetic episodes, twice the dose of 6 mg/kg in 3 dogs; type: functional, Canis lupus familiaris
Outline: (§3)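 Nonfasted mature male or female beagles received test compound or saline sc twice, 30 min before and 120 min after cisplatin (3 mg/kg iv; 3 mg/mL in warm 0.9% saline, used at once). Emesis observed up to 5 h. Emetic episode = expulsion of stomach content; events within 2 min counted as one. Protection calculated against a dynamic control (historical mean pooled with concurrent saline control).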

[10] = tested on: Canis familiaris; assay: In vivo antagonism of cisplatin-induced emesis in dog measured as percentage protection for twice the dose of 6 mg/kg in 3 dogs; type: functional, Canis lupus familiaris; outline: as §3
[11] = tested on: Mustela putorius furo; assay: In vivo antagonism of cisplatin-induced emesis in ferret measured as emetic episodes, twice the dose of 3 mg/kg and in 3 ferrets; type: functional; outline: as §2
[12] = tested on: Mustela putorius furo; assay: In vivo antagonism of cisplatin-induced emesis in ferret measured as percentage protection for twice the dose of 3 mg/kg and in 3 ferrets; type: functional; outline: as §2
[13] = tested on: Canis familiaris; assay: In vivo antagonism of cisplatin-induced emesis in dog measured as percentage protection for twice the dose of 0.1 mg/kg in 2 dogs; type: functional, Canis lupus familiaris; outline: as §1
[14] = tested on: Canis familiaris; assay: In vivo antagonism of cisplatin-induced emesis in dog measured as percentage protection for twice the dose of 0.3 mg/kg in 2 dogs; type: functional, Canis lupus familiaris; outline: as §1
[15] = tested on: Canis familiaris; assay: In vivo protection against cisplatin-induced emesis in dog measured as emetic episodes for twice the dose of 0.1 mg/kg and in 3 […]; type: functional, Canis lupus familiaris
[16] = tested on: Canis familiaris; assay: In vivo protection against cisplatin-induced emesis in dog measured as emetic episodes for twice the dose of 0.3 mg/kg and in 5 […]; type: functional, Canis lupus familiaris
[17] = tested on: Canis familiaris; assay: In vivo protection against cisplatin-induced emesis in dog measured as emetic episodes for twice the dose of 0.9 mg/kg and in 3 […]; type: functional, Canis lupus familiaris
[18] = tested on: Canis familiaris; assay: In vivo antagonism of cisplatin-induced emesis in dog measured as emetic episodes, twice the dose of 0.1 mg/kg in 2 dogs; type: functional, Canis lupus familiaris; outline: as §1
[19] = tested on: Canis familiaris; assay: In vivo antagonism of cisplatin-induced emesis in dog measured as emetic episodes, twice the dose of 0.3 mg/kg in 2 dogs; type: functional, Canis lupus familiaris; outline: as §1
[20] = tested on: Canis familiaris; assay: In vivo protection against cisplatin-induced emesis in dog measured as percentage protection for twice the dose of 0.1 mg/kg and in 3 […]; type: functional, Canis lupus familiaris
[21] = tested on: Mustela putorius furo; assay: In vivo protection against cisplatin-induced emesis in ferret measured as emetic episodes for twice the dose of 0.3 mg/kg and in 6 ferrets; type: functional
Outline: (§4)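 Nonfasted castrated male Fitch ferrets (1–1.5 kg) carried jugular vein catheters implanted at least 48 h earlier under general anesthesia. Test compound or saline was given iv twice, 5 min before and 90 min after cisplatin (12 mg/kg iv; 12 mg/mL in warm saline). Emesis was watched for 4 h, with events within 1 min counted as one episode. % protection is relative to a pooled historical-plus-concurrent control, with t test versus saline.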

[22] = tested on: Mustela putorius furo; assay: In vivo protection against cisplatin-induced emesis in ferret measured as emetic episodes for twice the dose of 2.7 mg/kg and in 3 ferrets; type: functional; outline: as §4
[23] = tested on: Mustela putorius furo; assay: In vivo protection against cisplatin-induced emesis in ferret measured as p emetic episodes for twice the dose of 0.9 mg/kg and in 6 ferrets; type: functional; outline: as §4
[24] = tested on: Mustela putorius furo; assay: Cisplatin-induced emesis in ferret measured as stereotypy […] when administered iv […] twice daily; type: functional
[25] = tested on: Mustela putorius furo; assay: In vivo protection against cisplatin-induced emesis in ferret measured as percentage protection for twice the dose of 0.1 mg/kg and in 3 ferrets; type: functional; outline: as §4
[26] = tested on: Mustela putorius furo; assay: In vivo protection against cisplatin-induced emesis in ferret measured as percentage protection for twice the dose of 0.3 mg/kg and in 6 ferrets; type: functional; outline: as §4
[27] = tested on: Mustela putorius furo; assay: In vivo protection against cisplatin-induced emesis in ferret measured as percentage protection for twice the dose of 0.9 mg/kg and in 6 ferrets; type: functional; outline: as §4
[28] = tested on: Mustela putorius furo; assay: In vivo antagonism of cisplatin-induced emesis in ferret measured as emetic episodes, twice the dose of 0.1 mg/kg and in 3 ferrets; type: functional; outline: as §2
[29] = tested on: Mustela putorius furo; assay: In vivo antagonism of cisplatin-induced emesis in ferret measured as emetic episodes, twice the dose of 0.3 mg/kg and in 3 ferrets; type: functional; outline: as §2
[30] = tested on: Mustela putorius furo; assay: In vivo protection against cisplatin-induced emesis in ferret measured as percentage protection for twice the dose of 2.7 mg/kg and in 0.1 ferrets; type: functional; details: in the assay text read “in 3 ferrets” for “in 0.1 ferrets”; outline: as §4
[31] = tested on: Mustela putorius furo; assay: In vivo antagonism of cisplatin-induced emesis in ferret measured as percentage protection for twice the dose of 3 mg/kg and […]; type: functional; outline: as §2
[32] = tested on: Mustela putorius furo; assay: In vivo protection against cisplatin-induced emesis in ferret measured as emetic episodes for twice the dose of 0.1 mg/kg and in 3 ferrets; type: functional; outline: as §4
[33] = tested on: Canis familiaris; assay: cisplatin-induced emesis in dog was measured for when administered twice daily; details: Canis lupus familiaris
[34] = tested on: Mustela putorius furo; assay: In vivo antagonism of cisplatin-induced emesis in ferret measured as percentage protection for twice the dose of 3 mg/kg
[35] = tested on: Canis familiaris; assay: In vivo protection against cisplatin-induced emesis in dog measured as percentage protection twice the dose of 0.1 mg/kg and in 3 dogs

D(2) dopamine receptor (Canis lupus familiaris), sequence (Q9GJU1 whole entry): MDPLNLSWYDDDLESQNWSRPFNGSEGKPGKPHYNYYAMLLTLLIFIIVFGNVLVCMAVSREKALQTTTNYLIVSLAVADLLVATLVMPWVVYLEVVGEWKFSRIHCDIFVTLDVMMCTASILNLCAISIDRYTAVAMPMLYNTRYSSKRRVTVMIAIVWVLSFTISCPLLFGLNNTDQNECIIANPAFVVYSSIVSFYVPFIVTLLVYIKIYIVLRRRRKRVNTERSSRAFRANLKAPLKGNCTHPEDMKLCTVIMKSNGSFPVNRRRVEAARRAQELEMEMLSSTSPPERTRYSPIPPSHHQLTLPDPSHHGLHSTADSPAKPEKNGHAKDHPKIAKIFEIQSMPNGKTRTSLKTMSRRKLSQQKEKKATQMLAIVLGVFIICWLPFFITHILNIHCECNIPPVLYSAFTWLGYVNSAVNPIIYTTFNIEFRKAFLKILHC
D(2) dopamine receptor (Rattus norvegicus), sequence (P61169 whole entry): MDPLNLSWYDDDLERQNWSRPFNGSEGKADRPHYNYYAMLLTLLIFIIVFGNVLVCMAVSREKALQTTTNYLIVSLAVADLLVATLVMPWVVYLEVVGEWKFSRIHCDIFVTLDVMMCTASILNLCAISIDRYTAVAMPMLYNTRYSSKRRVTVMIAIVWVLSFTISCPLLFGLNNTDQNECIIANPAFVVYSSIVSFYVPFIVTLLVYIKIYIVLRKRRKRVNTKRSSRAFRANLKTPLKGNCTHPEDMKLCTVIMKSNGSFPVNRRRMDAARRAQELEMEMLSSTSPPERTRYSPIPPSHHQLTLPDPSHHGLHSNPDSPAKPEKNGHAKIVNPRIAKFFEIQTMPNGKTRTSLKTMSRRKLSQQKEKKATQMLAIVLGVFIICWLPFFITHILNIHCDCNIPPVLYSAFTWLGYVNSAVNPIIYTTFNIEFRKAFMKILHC
D(2) dopamine receptor, sequence (P61169 whole entry): as above

SMILES: CCN(CC)CCNC(=O)c1cc(Cl)c(N)cc1OCOCCOC
- ED50 [1]: > 3 mg/kg
- IC50 [2]: > 1000 nM
- Emetic episodes [3]: 3.5
- Protection [4]: 72%
- Emetic episodes [5]: 0
- Protection [6]: 100%
- ED50 [7]: > 40 mg/kg
- ED50 [8]: > 40 mg/kg

SMILES: O=c1[nH]c2ccccc2n1CCCN1CCC(n2c(=O)[nH]c3cc(Cl)ccc32)CC1 [DOMPERIDONE]
- ED50 [1]: 0.08 mg/kg
- Emetic episodes [9]: 9.7
- Protection [10]: 30%
- Emetic episodes [11]: 3.3
- Protection [12]: 50%
- ED50 [7]: > 40 mg/kg
- ED50 [8]: > 40 mg/kg

SMILES: CCN(CC)CCNC(=O)c1cc(Cl)c(N)cc1OC(C)C(C)=O (stereo not given) [BATANOPRIDE]
- Protection [13]: 60%
- Protection [14]: 87%
- ED50 [1]: > 3 mg/kg
- IC50 [2]: > 1000 nM
- Emetic episodes [15]: 5
- Emetic episodes [16]: 1.6
- Emetic episodes [17]: 0
- Emetic episodes [18]: 0.5
- Emetic episodes [19]: 1.5
- Emetic episodes [3]: 0.5
- Protection [4]: 96%
- Protection [20]: 86% and 100%
- Emetic episodes [21]: 2.5
- Emetic episodes [22]: 0.3
- Emetic episodes [23]: 0.5
- ED50 [24]: 0.14 mg/kg
- Protection [25]: 53%
- Protection [26]: 64%
- Protection [27]: 93%
- Emetic episodes [11]: 0.3
- Emetic episodes [28]: 3.3
- Emetic episodes [29]: 1
- Protection [30]: 96%
- Protection [31]: 96% and 54%
- Emetic episodes [32]: 3.3
- ED50 [7]: > 40 mg/kg
- ED50 [8]: > 40 mg/kg
- ED50 [33]: 0.05 mg/kg
- Protection [34]: 90%
- Protection [35]: 58%
